Assay results as given in ChEMBL document CHEMBL1137203, “Anti-AIDS agents. 60. Substituted 3'R,4'R-di-O-(-)-camphanoyl-2',2'-dimethyldihydropyrano[2,3-f]chromone (DCP) analogues as potent anti-HIV agents” (J Med Chem, 2004).
Where “and” joins values, the source holds several entries; their conditions need not be identical. Equal entries are not always repeated.

Assays:
[1] = test system: Human immunodeficiency virus 3; experiment: Inhibitory concentration against HIV IIIB replication in H9 lymphocytes; assay type: functional, organism-based, human immunodeficiency virus type IIIB; conditions: Human immunodeficiency virus 1
[2] = test system: Human immunodeficiency virus 1; experiment: Effective concentration against HIV IIIB replication in H9 lymphocytes
[3] = Inhibitory concentration against HIV-I RTMDR1 in MT-4 cells; assay type: functional, cell-based, Human immunodeficiency virus 1; conditions: mt4
[4] = Therapeutic index was determined; conditions: for selectivity ratio: read-out: TI
[5] = Effective concentration against HIV-I RTMDR1 in MT-4 cells; assay type: functional, cell-based, human immunodeficiency virus type i; conditions: mt4
How it was run: (§1)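 MT4 cells (6 × 10⁵ cells/mL) were infected with diluted HIV-1 RTMDR1/MT2 stock (RT mutations L74V, M41L, V106A, T215Y) at MOI 0.001 TCID₅₀/cell. Compounds were added at various concentrations in RPMI 1640 with 10% FBS, then incubated at 37 °C in humidified CO₂. Medium containing compound was replenished on day 2. p24 in day-4 supernatants was measured by ELISA.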

[6] = Effective concentration against HIV-I RTMDR1 in MT-4 cells; NS=No suppression at 10 ug/ml; assay type: functional, cell-based, human immunodeficiency virus type i; conditions: mt4; how it was run: as §1

| SMILES | IC50 [1] [µM] | EC50 [2] [µM] | IC50 [3] [µM] | EC50 [5] [µM] | EC50 [6] | TI [4] | selectivity ratio [4] |
| --- | --- | --- | --- | --- | --- | --- | --- |
| CC1(C)Oc2ccc3ccc(=O)oc3c2[C@@H](OC(=O)C23CCC(C)(C(=O)O2)C3(C)C)[C@H]1OC(=O)C12CCC(C)(C(=O)O1)C2(C)C (some centres not stated) | > 16.1 | 0.04 | > 16.1 | 12.1 | – | – | – |
| CC(C)c1cc(=O)c2ccc3c(c2o1)[C@@H](OC(=O)C12CCC(C)(C(=O)O1)C2(C)C)[C@@H](OC(=O)C12CCC(C)(C(=O)O1)C2(C)C)C(C)(C)O3 (some centres not stated) | 33.4 | 0.07 | > 15 | 0.14 | – | 483 | > 111 |
| CC1(C)Oc2ccc3c(=O)cc(-c4ccccc4)oc3c2[C@@H](OC(=O)C23CCC(C)(C(=O)O2)C3(C)C)[C@H]1OC(=O)C12CCC(C)(C(=O)O1)C2(C)C (some centres not stated) | > 35.8 | 0.12 | 12.2 | 0.17 | – | 71 | > 277 |
| Cc1cc(=O)c2ccc3c(c2o1)[C@@H](OC(=O)C12CCC(C)(C(=O)O1)C2(C)C)[C@@H](OC(=O)C12CCC(C)(C(=O)O1)C2(C)C)C(C)(C)O3 (some centres not stated) | 27.3 | 0.0031 | 11.8 | 0.19 | – | 8600 | 62.5 |
| CCOCc1cc(=O)c2ccc3c(c2o1)[C@@H](OC(=O)C12CCC(C)(C(=O)O1)C2(C)C)[C@@H](OC(=O)C12CCC(C)(C(=O)O1)C2(C)C)C(C)(C)O3 (some centres not stated) | 15.1 | 0.1 | > 12.5 | 0.37 | – | 151 | > 34 |
| Cc1oc2c3c(ccc2c(=O)c1C)OC(C)(C)[C@H](OC(=O)C12CCC(C)(C(=O)O1)C2(C)C)[C@@H]3OC(=O)C12CCC(C)(C(=O)O1)C2(C)C (some centres not stated) | 11.3 | 0.007 | 4.72 | 0.31 | – | – | – |
| CCCc1cc(=O)c2ccc3c(c2o1)[C@@H](OC(=O)C12CCC(C)(C(=O)O1)C2(C)C)[C@@H](OC(=O)C12CCC(C)(C(=O)O1)C2(C)C)C(C)(C)O3 (some centres not stated) | > 37.6 | 0.02 | 37.6 | 0.14 | – | – | – |
| CCc1cc(=O)c2ccc3c(c2o1)[C@@H](OC(=O)C12CCC(C)(C(=O)O1)C2(C)C)[C@@H](OC(=O)C12CCC(C)(C(=O)O1)C2(C)C)C(C)(C)O3 (some centres not stated) | 37.2 | 0.00032 | 43.1 | 0.06 | – | – | – |

Second part, led by results:

| IC50 [1] [µM] | EC50 [2] [µM] | IC50 [3] [µM] | EC50 [5] [µM] | EC50 [6] | SMILES | TI [4] | selectivity ratio [4] |
| --- | --- | --- | --- | --- | --- | --- | --- |
| > 50 | 2.29 | > 40.2 | 2.2 | – | CC(=O)O[C@@H]1[C@H](OC(=O)C23CCC(C)(C(=O)O2)C3(C)C)c2c(ccc3c(=O)cc(C)oc23)OC1(C)C (some centres not stated) | 18.2 | 21.9 |
| 40.7 | 0.88 | 17.1 | 0.3 | – | Cc1cc(=O)c2ccc3c(c2o1)[C@@H](OC(=O)C12CCC(C)(C(=O)O1)C2(C)C)[C@@H](OC(=O)C(C)C)C(C)(C)O3 (some centres not stated) | 56.3 | 46 |
| > 42.5 | 1.68 | – | – | No suppression | CC(C)C(=O)O[C@@H]1[C@H](OC(=O)C23CCC(C)(C(=O)O2)C3(C)C)c2c(ccc3c(=O)cc(-c4ccccc4)oc23)OC1(C)C (some centres not stated) | – | 25.3 |
| 35.4 | 1.62 | > 14.2 | 7.36 | – | CCc1cc(=O)c2cc(C(C)(C)C)c3c(c2o1)[C@@H](OC(=O)C12CCC(C)(C(=O)O1)C2(C)C)[C@@H](OC(=O)C12CCC(C)(C(=O)O1)C2(C)C)C(C)(C)O3 (some centres not stated) | – | – |
| > 44.6 | 2.24 | 6.25 | 4.46 | – | CC(=O)O[C@@H]1[C@H](OC(=O)C23CCC(C)(C(=O)O2)C3(C)C)c2c(ccc3c(=O)cc(-c4ccccc4)oc23)OC1(C)C (some centres not stated) | – | – |
| 14.7 | 0.00099 | 3.14 | 1.28 | – | Cc1coc2c3c(ccc2c1=O)OC(C)(C)[C@H](OC(=O)C12CCC(C)(C(=O)O1)C2(C)C)[C@@H]3OC(=O)C12CCC(C)(C(=O)O1)C2(C)C (some centres not stated) | – | – |
| > 35.8 | 1.54 | – | – | No suppression | CC1(C)Oc2ccc3c(=O)c(-c4ccccc4)coc3c2[C@@H](OC(=O)C23CCC(C)(C(=O)O2)C3(C)C)[C@H]1OC(=O)C12CCC(C)(C(=O)O1)C2(C)C (some centres not stated) | – | 23.3 |
| > 43.9 | 0.62 | > 17.5 | 1.09 | – | CCOCc1cc(=O)c2ccc3c(c2o1)[C@@H](OC(=O)C12CCC(C)(C(=O)O1)C2(C)C)[C@@H](OC(=O)C(C)C)C(C)(C)O3 (some centres not stated) | – | – |
| > 46.3 | 0.25 | > 18.5 | 0.28 | – | CCc1cc(=O)c2ccc3c(c2o1)[C@@H](OC(=O)C12CCC(C)(C(=O)O1)C2(C)C)[C@@H](OC(=O)C(C)C)C(C)(C)O3 (some centres not stated) | 182 and > 66.7 | – |
| > 32.2 | 0.0057 | 13 | 0.59 | – | Cc1cc(=O)c2ccc3c(c2o1)[C@@H](OC(=O)C12CCC(C)(C(=O)O1)C2(C)C)[C@@H](OC(=O)CC(C)C)C(C)(C)O3 (some centres not stated) | – | – |
| 14.2 | 0.0013 | – | – | No suppression | CC1(C)Oc2ccc3c(=O)ccoc3c2[C@@H](OC(=O)C23CCC(C)(C(=O)O2)C3(C)C)[C@H]1OC(=O)C12CCC(C)(C(=O)O1)C2(C)C (some centres not stated) | – | 11100 |
| > 39.3 | 0.0059 | > 15.7 | 9.43 | – | Cc1cc(=O)oc2c3c(ccc12)OC(C)(C)[C@H](OC(=O)C12CCC(C)(C(=O)O1)C2(C)C)[C@@H]3OC(=O)C12CCC(C)(C(=O)O1)C2(C)C (some centres not stated) | – | – |
| 1870 | 0.04 | > 37.5 | 0.1 | – | Cc1cn([C@H]2C[C@H](N=[N+]=[N-])[C@@H](CO)O2)c(=O)[nH]c1=O [ZIDOVUDINE] | – | – |
